According to ChEMBL document CHEMBL4138139, “Discovery of VU6005649, a CNS Penetrant mGlu7/8 Receptor PAM Derived from a Series of Pyrazolo[1,5-a]pyrimidines” (ACS Med Chem Lett, 2017):

How the values were obtained:
[1] = biological target: Adenosine receptor A1 (Homo sapiens) (UniProt P30542); experiment: Displacement of [3H] DPCPX from full length human recombinant A1 receptor expressed in CHOK1 cell membranes at 10 uM after 90 mins by scintillation counting method relative to control
Procedure, shortened: (§1)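 Single-concentration screen at 10 μM in an outsourced profiling panel of 68 GPCRs, ion channels and transporters. Activity read out as percent inhibition of specific radioligand binding.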

Homo sapiens = species on record: Homo sapiens; experiment: Displacement of [3H] spiperone from recombinant human D4.2 receptor expressed in CHOK1 cell membranes at 10 uM after 120 mins by scintillation counting method relative to control
Procedure, shortened: (§2)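 Single-concentration screen at 10 μM within a commercial lead-profiling panel of 68 GPCRs, ion channels and transporters. Activity read as percent inhibition of specific radioligand binding to each target.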

Rattus norvegicus [2] = species on record: Rattus norvegicus; experiment: Inhibition of rat N-type calcium channel at 10 uM relative to control; procedure, shortened: as §2
[3] = biological target: L-type calcium channel, benzothiazepine site (Rattus norvegicus, UniProt P22002+P27732+Q02485); experiment: Inhibition of rat L-type calcium channel benzothiazepine site at 10 uM relative to control; assay type: protein assay
Rattus norvegicus [4] = species on record: Rattus norvegicus; experiment: Displacement of [3H]batrachotoxinin from sodium channel site 2 in Wistar rat brain membranes at 10 uM after 60 mins by scintillation counting method relative to control; assay type: cell membranes; conditions: Membrane; procedure, shortened: as §2
[5] = biological target: 5-hydroxytryptamine receptor 1A (Homo sapiens) (UniProt P08908); experiment: Displacement of [3H] 8-OH-DPAT from full length human recombinant 5-HT1A receptor expressed in CHOK1 cell membranes at 10 uM after 60 mins by scintillation counting method relative to control; procedure, shortened: as §1
Sequence of 5-hydroxytryptamine receptor 1A (Homo sapiens) (P08908 whole entry): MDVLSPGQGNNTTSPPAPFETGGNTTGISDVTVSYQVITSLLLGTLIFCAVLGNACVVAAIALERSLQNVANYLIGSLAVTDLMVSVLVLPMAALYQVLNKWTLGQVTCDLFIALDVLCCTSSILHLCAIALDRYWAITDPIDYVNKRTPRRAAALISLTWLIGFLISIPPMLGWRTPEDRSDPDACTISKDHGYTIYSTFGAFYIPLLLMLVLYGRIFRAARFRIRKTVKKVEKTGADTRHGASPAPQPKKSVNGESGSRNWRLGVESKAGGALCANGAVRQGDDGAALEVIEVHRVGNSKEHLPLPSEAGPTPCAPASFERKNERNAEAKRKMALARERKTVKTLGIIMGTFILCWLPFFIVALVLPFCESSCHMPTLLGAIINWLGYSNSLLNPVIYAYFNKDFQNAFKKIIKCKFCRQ

[6] = Brain to plasma partition coefficient, Kp of the compound in C57BL/6 mouse at 10 mg/kg, ip measured after 360 mins by LC-MS/MS analysis; assay type: ADME, organism-based; conditions: brain and plasma
Procedure, shortened: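 Mice given 10 mg/kg IP; time course out to 6 h with nonserial sampling of plasma and brain at each time point; Kp from brain/plasma levels.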

Substance-P receptor = Substance-P receptor (Homo sapiens, UniProt P25103); experiment: Displacement of [3H] substance P from recombinant human NK1 receptor expressed in CHO cells after 90 mins by scintillation counting method; assay type: cell-based
Sequence of Substance-P receptor (P25103 whole entry): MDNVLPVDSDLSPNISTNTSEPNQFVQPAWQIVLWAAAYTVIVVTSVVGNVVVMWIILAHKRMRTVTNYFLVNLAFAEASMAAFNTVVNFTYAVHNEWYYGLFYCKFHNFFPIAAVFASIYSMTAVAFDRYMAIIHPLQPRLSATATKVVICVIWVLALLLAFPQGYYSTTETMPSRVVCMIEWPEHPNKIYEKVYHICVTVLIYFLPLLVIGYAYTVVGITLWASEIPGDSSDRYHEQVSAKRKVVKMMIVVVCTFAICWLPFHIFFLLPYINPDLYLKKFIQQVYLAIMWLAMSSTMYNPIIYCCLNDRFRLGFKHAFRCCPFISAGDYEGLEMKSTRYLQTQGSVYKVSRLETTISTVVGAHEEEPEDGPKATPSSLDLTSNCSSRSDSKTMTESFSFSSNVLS

[7] = biological target: Beta-2 adrenergic receptor (Homo sapiens) (UniProt P07550); experiment: Displacement of [3H] CGP-12177 from recombinant human beta2 receptor expressed in CHO cell membranes co-expressing human NBR1 at 10 uM after 60 mins by scintillation counting method relative to control; procedure, shortened: as §1
[8] = biological target: Glucocorticoid receptor (Homo sapiens) (UniProt P04150); experiment: Displacement of [3H] dexamethasone from full length human recombinant glucocorticoid receptor expressed in insect cells at 10 uM after 24 hrs by scintillation counting method relative to control; procedure, shortened: as §1
[9] = biological target: B1 bradykinin receptor (Homo sapiens) (UniProt P46663); experiment: Displacement of [3H]kallidin (des-Arg10, Leu9) from recombinant human bradykinin B1 receptor expressed in CHOK1 cell membranes at 10 uM measured after 60 mins by scintillation counting method relative to control; procedure, shortened: as §2
[10] = biological target: Metabotropic glutamate receptor 3 (Rattus norvegicus, UniProt P31422); experiment: Positive allosteric modulation of rat mGlu3 receptor expressed in HEK cells assessed as increase in glutamate-induced calcium flux incubated for 142 secs followed by glutamate addition measured after 120 secs by Fluo4-AM dye based fluorescence assay; assay type: functional, cell-based
Sequence of Metabotropic glutamate receptor 3 (P31422 whole entry): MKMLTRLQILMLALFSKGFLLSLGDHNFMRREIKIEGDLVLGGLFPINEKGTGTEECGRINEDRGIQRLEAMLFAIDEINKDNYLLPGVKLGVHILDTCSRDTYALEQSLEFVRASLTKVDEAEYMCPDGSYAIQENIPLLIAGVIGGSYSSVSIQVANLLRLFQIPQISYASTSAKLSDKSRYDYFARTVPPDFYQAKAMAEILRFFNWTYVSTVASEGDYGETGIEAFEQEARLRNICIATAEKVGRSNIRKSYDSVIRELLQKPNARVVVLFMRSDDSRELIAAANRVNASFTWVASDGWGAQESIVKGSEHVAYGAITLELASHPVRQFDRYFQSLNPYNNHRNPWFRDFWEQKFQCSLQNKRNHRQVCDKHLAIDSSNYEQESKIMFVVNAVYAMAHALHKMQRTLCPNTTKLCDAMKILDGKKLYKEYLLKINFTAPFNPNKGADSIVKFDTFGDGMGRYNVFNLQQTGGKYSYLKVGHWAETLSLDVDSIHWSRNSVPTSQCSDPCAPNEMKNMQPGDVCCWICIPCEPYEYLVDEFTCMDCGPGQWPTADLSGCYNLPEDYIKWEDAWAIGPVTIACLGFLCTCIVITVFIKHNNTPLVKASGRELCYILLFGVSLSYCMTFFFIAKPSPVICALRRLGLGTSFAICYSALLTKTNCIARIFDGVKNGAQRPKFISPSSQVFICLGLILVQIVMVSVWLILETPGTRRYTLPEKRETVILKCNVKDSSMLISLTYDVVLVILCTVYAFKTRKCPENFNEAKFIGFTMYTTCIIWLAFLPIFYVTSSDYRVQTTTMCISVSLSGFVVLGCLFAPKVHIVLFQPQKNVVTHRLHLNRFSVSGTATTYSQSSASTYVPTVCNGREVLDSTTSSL

[11] = biological target: Metabotropic glutamate receptor 6 (Homo sapiens, UniProt O15303); experiment: Negative allosteric modulation of human mGlu6 receptor expressed in HEK cells harboring GIRK channel assessed as decrease in glutamate-induced thallium flux incubated for 142 secs followed by glutamate addition measured after 120 secs by Fluo4-AM dye based fluorescence assay; assay type: functional, cell-based
[12] = biological target: Histamine H1 receptor (Homo sapiens) (UniProt P35367); experiment: Displacement of [3H] pyrilamine from recombinant human H1 receptor expressed in CHOK1 cell membranes at 10 uM after 180 mins by scintillation counting method relative to control; procedure, shortened: as §2
Sequence of Histamine H1 receptor (Homo sapiens) (P35367 whole entry): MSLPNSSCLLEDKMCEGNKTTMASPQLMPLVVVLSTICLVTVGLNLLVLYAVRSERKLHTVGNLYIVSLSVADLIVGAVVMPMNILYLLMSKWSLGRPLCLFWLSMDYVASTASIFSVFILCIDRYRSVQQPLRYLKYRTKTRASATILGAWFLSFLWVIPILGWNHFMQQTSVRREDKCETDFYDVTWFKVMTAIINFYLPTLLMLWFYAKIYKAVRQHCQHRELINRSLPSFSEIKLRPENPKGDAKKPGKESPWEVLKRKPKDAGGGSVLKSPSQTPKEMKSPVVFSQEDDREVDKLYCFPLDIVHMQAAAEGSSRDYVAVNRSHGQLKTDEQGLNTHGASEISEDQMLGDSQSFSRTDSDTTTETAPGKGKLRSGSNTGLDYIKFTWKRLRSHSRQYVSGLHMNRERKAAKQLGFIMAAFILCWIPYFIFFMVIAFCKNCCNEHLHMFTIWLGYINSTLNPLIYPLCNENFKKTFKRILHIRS

Rattus norvegicus [13] = species on record: Rattus norvegicus; experiment: Displacement of [3H]-flunitrazepam from Wistar rat brain central GABA-A receptor at 10 uM measured after 60 mins by scintillation counting method relative to control; procedure, shortened: as §2
[14] = biological target: Histamine H2 receptor (Homo sapiens) (UniProt P25021); experiment: Displacement of [125I] aminopotentidine from recombinant human H2 receptor expressed in CHOK1 cell membranes at 10 uM after 120 mins by scintillation counting method relative to control; procedure, shortened: as §1
Sequence of Histamine H2 receptor (Homo sapiens) (P25021 whole entry): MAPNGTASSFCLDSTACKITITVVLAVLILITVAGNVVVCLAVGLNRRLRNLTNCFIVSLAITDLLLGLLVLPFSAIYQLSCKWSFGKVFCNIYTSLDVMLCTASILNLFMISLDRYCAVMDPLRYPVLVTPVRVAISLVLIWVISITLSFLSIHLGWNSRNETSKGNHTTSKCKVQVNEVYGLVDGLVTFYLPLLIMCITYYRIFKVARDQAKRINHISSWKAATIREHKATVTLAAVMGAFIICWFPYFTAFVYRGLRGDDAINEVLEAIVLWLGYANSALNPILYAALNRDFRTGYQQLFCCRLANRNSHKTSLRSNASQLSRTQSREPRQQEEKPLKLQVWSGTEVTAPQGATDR

[15] = biological target: Androgen receptor (Homo sapiens) (UniProt P10275); experiment: Displacement of [3H] methyltrienolone from androgen receptor in human LNCAP cells at 10 uM after 20 hrs by scintillation counting method relative to control; assay type: cell-based
[16] = biological target: Sodium-dependent dopamine transporter (Homo sapiens) (UniProt Q01959); experiment: Displacement of [125I] RTI-55 from full length human recombinant DAT expressed in CHO cell membranes at 10 uM after 180 mins by scintillation counting method relative to control; procedure, shortened: as §1
[17] = biological target: Alpha-2A adrenergic receptor (Homo sapiens) (UniProt P08913); experiment: Displacement of [3H]rauwolscine from full length human recombinant alpha2a receptor expressed in CHOK1 cells at 10 uM after 60 mins by scintillation counting method relative to control; assay type: cell-based; procedure, shortened: as §2
Rattus norvegicus [18] = species on record: Rattus norvegicus; experiment: Inhibition of rat kainate glutamate receptor at 10 uM relative to control; procedure, shortened: as §2
[19] = biological target: Metabotropic glutamate receptor 2 (Rattus norvegicus, UniProt P31421); experiment: Positive allosteric modulation of rat mGlu2 receptor expressed in HEK cells assessed as increase in glutamate-induced calcium flux incubated for 142 secs followed by glutamate addition measured after 120 secs by Fluo4-AM dye based fluorescence assay; assay type: functional, cell-based
Sequence of Metabotropic glutamate receptor 2 (P31421 whole entry): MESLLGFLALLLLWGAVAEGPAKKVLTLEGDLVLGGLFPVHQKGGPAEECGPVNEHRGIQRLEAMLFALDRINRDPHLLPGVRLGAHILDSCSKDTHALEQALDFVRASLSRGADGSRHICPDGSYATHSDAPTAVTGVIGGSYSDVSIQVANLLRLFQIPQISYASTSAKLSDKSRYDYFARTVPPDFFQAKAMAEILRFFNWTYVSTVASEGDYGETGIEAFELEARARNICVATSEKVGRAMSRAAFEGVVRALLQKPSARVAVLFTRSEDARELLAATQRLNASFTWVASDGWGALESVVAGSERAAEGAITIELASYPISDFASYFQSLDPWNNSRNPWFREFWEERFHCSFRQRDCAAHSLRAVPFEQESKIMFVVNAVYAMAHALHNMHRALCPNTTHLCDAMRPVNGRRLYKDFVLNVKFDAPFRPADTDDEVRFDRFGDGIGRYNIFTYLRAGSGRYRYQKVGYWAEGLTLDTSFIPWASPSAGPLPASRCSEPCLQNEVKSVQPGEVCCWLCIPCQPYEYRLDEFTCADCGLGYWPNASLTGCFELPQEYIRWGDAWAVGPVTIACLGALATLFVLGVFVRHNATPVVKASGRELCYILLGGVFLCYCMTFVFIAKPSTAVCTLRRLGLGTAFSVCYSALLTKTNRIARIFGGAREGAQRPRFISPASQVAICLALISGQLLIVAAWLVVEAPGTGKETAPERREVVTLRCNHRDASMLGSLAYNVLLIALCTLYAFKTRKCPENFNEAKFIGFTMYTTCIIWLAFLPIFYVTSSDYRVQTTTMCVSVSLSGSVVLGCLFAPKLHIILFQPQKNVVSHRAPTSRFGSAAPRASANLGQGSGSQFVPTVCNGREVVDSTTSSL

[20] = biological target: Neuropeptide Y receptor type 2 (Homo sapiens) (UniProt P49146); experiment: Displacement of [125I] Peptide YY from Y2 receptor in human KAN-TS cell membrane at 10 uM after 120 mins by scintillation counting method relative to control; assay type: cell membranes; procedure, shortened: as §1
Sequence of Neuropeptide Y receptor type 2 (Homo sapiens) (P49146 whole entry): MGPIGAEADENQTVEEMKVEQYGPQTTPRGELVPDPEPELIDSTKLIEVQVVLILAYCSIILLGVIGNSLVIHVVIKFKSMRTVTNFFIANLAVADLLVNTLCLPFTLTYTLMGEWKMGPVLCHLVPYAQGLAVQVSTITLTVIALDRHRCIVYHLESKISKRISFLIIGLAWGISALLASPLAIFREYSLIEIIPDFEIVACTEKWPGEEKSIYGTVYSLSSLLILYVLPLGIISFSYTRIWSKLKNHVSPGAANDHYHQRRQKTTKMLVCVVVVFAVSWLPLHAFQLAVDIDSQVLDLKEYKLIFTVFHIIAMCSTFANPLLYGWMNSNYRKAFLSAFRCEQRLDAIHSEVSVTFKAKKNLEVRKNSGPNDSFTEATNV

Rattus norvegicus [21] = species on record: Rattus norvegicus; experiment: Displacement of [3H] muscimol from Wistar rat central GABAA at 10 uM measured after 10 mins by scintillation counting method relative to control; procedure, shortened: as §1
[22] = biological target: 5-hydroxytryptamine receptor 2B (Homo sapiens) (UniProt P41595); experiment: Displacement of [3H] LSD from full length human recombinant 5-HT2B receptor expressed in CHOK1 cell membranes at 10 uM after 60 mins by scintillation counting method relative to control; procedure, shortened: as §1
Sequence of 5-hydroxytryptamine receptor 2B (Homo sapiens) (P41595 whole entry): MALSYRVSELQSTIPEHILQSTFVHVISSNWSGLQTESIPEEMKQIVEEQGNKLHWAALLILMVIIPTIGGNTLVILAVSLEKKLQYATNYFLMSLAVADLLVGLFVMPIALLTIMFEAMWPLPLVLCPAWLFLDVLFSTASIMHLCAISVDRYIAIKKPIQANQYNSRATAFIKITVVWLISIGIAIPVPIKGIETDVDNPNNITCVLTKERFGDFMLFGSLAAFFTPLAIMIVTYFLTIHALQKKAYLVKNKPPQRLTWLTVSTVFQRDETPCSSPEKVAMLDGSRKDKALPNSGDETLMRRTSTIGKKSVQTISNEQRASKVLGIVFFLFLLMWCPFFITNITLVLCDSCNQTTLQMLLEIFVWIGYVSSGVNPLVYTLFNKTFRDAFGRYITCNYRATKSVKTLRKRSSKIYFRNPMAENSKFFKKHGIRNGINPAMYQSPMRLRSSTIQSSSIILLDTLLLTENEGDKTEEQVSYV

[23] = biological target: Endothelin-1 receptor (Homo sapiens) (UniProt P25101); experiment: Displacement of [125I] endothelin-1 from recombinant human ETA receptor expressed in CHOK1 cell membranes at 10 uM after 120 mins by scintillation counting method relative to control; procedure, shortened: as §1
Sequence of Endothelin-1 receptor (Homo sapiens) (P25101 whole entry): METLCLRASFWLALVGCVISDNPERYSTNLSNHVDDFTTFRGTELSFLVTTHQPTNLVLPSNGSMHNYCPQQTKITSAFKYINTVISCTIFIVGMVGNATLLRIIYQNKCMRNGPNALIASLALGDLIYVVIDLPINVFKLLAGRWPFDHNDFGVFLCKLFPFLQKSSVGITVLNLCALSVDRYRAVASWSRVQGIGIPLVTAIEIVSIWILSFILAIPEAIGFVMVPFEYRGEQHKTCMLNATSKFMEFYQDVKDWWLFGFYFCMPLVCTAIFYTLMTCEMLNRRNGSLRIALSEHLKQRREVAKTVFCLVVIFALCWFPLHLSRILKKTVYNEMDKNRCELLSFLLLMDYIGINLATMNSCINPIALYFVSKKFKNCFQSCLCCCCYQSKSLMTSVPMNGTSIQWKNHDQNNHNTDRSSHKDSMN

[24] = biological target: Glutamate NMDA receptor (Rattus norvegicus) (UniProt P35439+Q00959+Q00960+Q00961+Q62645+Q8VHN2+Q9R1M7); experiment: Displacement of [3H]-MDL-105519 from glutamate NMDA receptor glycine binding site in Wistar rat cerebral cortical membrane at 10 uM after 30 mins by scintillation counting method relative to control; procedure, shortened: as §2
[25] = biological target: D(3) dopamine receptor (Homo sapiens) (UniProt P35462); experiment: Displacement of [3H] spiperone from recombinant human D3 receptor expressed in CHO cell membranes at 10 uM after 120 mins by scintillation counting method relative to control; procedure, shortened: as §2

Compound COc1ccc(-c2c(C)nn3c(C(F)(F)F)cc(C)nc23)c(F)c1F has an inhibition [1] of under 50%, an inhibition (Homo sapiens) of under 50% and an inhibition (Rattus norvegicus [2]) of under 50%. For the same compound, the inhibition at 10 µM [3] was under 50%, the inhibition (Rattus norvegicus [4]) was under 50% and the inhibition [5] was under 50%. It also gave a Kp at 6 h [6] of 1.1, an IC50 (Substance-P receptor) of 3.4 µM and a Ki (Substance-P receptor) of 0.65 µM. For the same compound, the inhibition [7] was under 50%, the inhibition [8] was under 50% and the inhibition [9] was under 50%. It also gave an EC50 [10] of over 10 µM, an IC50 [11] of over 10 µM and an inhibition [12] of under 50%. For the same compound, the inhibition (Rattus norvegicus [13]) was under 50%, the inhibition [14] was under 50% and the inhibition [15] was under 50%. For the same compound, the inhibition [16] was under 50%, the inhibition [17] was under 50% and the inhibition (Rattus norvegicus [18]) was under 50%. The EC50 [19] was over 10 µM, the inhibition [20] was under 50% and the inhibition (Rattus norvegicus [21]) was under 50%. It also gave an inhibition [22] of under 50%, an inhibition [23] of under 50% and an inhibition [24] of under 50%. The inhibition [25] was under 50%.
